In experiment [1] the test system is LNCaP. The experiment is described as follows: Cytotoxicity against human LNCaP cells after 5 days by MTT assay. In kind it is functional. The note with it: 120 h. In outline:
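LNCaP cells (RPMI 1640, 10% FBS, 1% penicillin/streptomycin, 37 °C, 5% CO2) seeded at 2 × 10^4 cells/well, left to adhere 24 h, then exposed to compounds in DMSO for five days, with compound and medium renewed on day 3. MTT (0.5 mg/mL) added for 2 h, formazan dissolved in DMSO, absorbance read at 560 nm. Triplicate wells, three independent experiments. GI50 from nonlinear regression.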
On the technique in general: Formazan colour is commonly taken as a measure of viable cells.

A further experiment concerns PC-3. The experiment is described as follows: Cytotoxicity against human PC3 cells after 5 days by MTT assay. The settings on record: PC-3, 120 h. Type of experiment: functional. In outline:
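Growth inhibition by MTT assay with absorbance read at 560 nm. Values are means of three independent experiments.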

The test system of experiment [2] is LNCaP. The experiment can be described thus: Down regulation of androgen receptor expression in human LNCaP cells by Western blot analysis. In kind it is functional, cell-based. The essentials: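 LNCaP cells cultured in T25 flasks and treated with compounds. Lysates made in 0.1 M Tris, 0.5% Triton X-100 and protease inhibitor, protein measured by Bradford assay, then run on 10% SDS-PAGE. AR detected with monoclonal AR441 (1:500) and HRP anti-mouse secondary (1:2000) by ECL. Signal normalized to β-actin.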
(Immunoblotting shows a protein as a band on a membrane.)

Experiment [3] deals with T1, Androgen receptor (Homo sapiens) (UniProt P10275).
T1 sequence (whole entry): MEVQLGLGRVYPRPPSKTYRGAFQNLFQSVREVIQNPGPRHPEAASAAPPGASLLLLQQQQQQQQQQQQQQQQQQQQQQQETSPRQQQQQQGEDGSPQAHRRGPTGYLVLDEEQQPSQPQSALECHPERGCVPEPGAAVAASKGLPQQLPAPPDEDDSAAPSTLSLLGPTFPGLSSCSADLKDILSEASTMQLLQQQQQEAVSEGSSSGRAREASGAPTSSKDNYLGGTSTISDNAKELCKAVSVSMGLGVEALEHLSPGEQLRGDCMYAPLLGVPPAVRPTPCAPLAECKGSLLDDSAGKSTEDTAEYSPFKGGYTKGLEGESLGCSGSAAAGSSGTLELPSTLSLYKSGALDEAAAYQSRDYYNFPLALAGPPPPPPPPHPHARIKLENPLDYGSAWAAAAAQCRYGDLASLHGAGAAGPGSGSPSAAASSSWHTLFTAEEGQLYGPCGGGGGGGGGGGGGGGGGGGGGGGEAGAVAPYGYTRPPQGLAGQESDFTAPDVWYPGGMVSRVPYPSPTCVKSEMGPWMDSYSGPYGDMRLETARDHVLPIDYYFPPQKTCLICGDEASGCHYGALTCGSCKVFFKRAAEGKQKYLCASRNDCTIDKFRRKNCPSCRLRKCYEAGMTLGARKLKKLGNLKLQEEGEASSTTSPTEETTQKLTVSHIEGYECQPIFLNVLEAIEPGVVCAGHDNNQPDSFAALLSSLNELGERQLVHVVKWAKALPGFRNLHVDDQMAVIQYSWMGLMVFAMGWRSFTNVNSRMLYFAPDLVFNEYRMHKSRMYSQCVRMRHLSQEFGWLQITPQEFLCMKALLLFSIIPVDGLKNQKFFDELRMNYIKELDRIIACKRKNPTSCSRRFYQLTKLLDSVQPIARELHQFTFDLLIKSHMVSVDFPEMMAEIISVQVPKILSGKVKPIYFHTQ
The experiment is described as follows: Displacement of [3H]R1881 from mutated androgen receptor expressed in human LNCaP cells. In kind it is cell-based. Background: In a radioligand displacement assay an active substance lowers the binding of a labelled ligand.

In experiment [4] the target is T1, Androgen receptor (Homo sapiens). The experiment is described as follows: Displacement of [3H]R1881 from wild type androgen receptor expressed in human PC3 cells. In kind it is cell-based. The note with it: PC-3.
Experiment [5] shares this target. The experiment can be described thus: Activity at androgen receptor expressed in human LNCaP cells assessed as decrease in dihydrotestosterone-stimulated transcriptional activity at 10 uM after 18 hrs by luciferase reporter gene assay. Also on record: scale not given: the % may be the effect or the level left. In kind it is cell-based. The essentials:
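LNCaP cells transiently transfected with the probasin-driven ARR2-Luc reporter, held in steroid-free medium, then given vehicle or compound with or without 5 nM DHT for 18 h before luciferase read-out. Mean of three independent experiments.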

For experiment [6] the target is unchanged. The experiment is described as follows: Displacement of [3H]R1881 from wild type androgen receptor expressed in human PC3 cells at 10 uM. In kind it is cell-based. The note with it: PC-3.
For experiment [7] the target is unchanged. The experiment is described as follows: Displacement of [3H]R1881 from wild type androgen receptor expressed in human PC3 cells at 20 uM. In kind it is cell-based. The note with it: PC-3.

From ChEMBL document CHEMBL1157168, “Potent anti-prostate cancer agents derived from a novel androgen receptor down-regulating agent” (Bioorg Med Chem, 2008) come the findings set out here.

The GI50 is the concentration at which growth is held to half of that of the control. As usually defined, the EC50 is the concentration needed to bring the measured effect to its halfway point.

Structures are written as SMILES.

For the compound `Cc1ccc(-c2nnn[nH]2)c(NS(=O)(=O)c2ccc(F)cc2)c1`, the GI50 with LNCaP [1] and with PC-3 was over 100 µM in each case.
In the case of `Cc1ccc(S(=O)(=O)Nc2ccc(C)cc2[N+](=O)[O-])cc1`, the concentration for 50% growth inhibition (GI50) with LNCaP [1] came out at 39.8 µM; with PC-3 it was 43.7 µM.
On the same counts, the results for `Cc1ccc(NCc2ccccc2)cc1` [N-BENZYL-4-METHYLANILINE] are over 100 µM and 52.4 µM.
In the case of `Cc1ccc(C#N)c(NS(=O)(=O)c2ccc(F)cc2)c1`, the figures for the GI50 in the experiment on LNCaP [1] and in the experiment on PC-3 were 30.2 µM and over 100 µM, respectively.
On the same counts, the results for `Cc1ccc(NS(=O)(=O)c2ccccc2)c([N+](=O)[O-])c1` are 0.00295 µM and 60.2 µM.
For `Cc1ccc(S(=O)(=O)Nc2ccccc2[N+](=O)[O-])cc1`, the results for the GI50 with LNCaP [1] and in the experiment with PC-3 were 0.083 µM and 50.1 µM, respectively. Also, the concentration for a half-maximal effect (EC50) in the experiment with LNCaP [2] was over 150 µM.
For `Cc1ccc(NS(=O)(=O)c2ccc(F)cc2)c([N+](=O)[O-])c1`, the figures for the GI50 in the experiment with LNCaP [1] and with PC-3 were 0.00234 µM and 0.85 µM, respectively. The Activity result in experiment [3] was “Dose-dependent effect”; in experiment [4] it was “Dose-dependent effect”; in experiment [5], 50%.
In the experiment with LNCaP [1], `Cc1ccc(NS(=O)(=O)c2ccccc2)c(C(=O)O)c1` displayed a GI50 of 0.0182 µM.
As to `O=[N+]([O-])c1ccccc1NS(=O)(=O)c1ccccc1`, the results for the 50% growth inhibitory concentration (GI50) in the experiment on LNCaP [1] and with PC-3 were 0.0148 µM and 22.9 µM, respectively.
In the same order, the values of `Cc1ccc(NS(=O)(=O)c2ccccc2)cc1` are 21.3 µM and 13.8 µM.
In the same order, the values of `Cc1ccc(S(=O)(=O)Nc2ccccc2)cc1` are 24 µM and 38.9 µM.
On the same counts, the results for `Cc1ccc(N(C)S(=O)(=O)c2ccc(C)cc2)cc1` are 89.2 µM and 44.7 µM.
With `Cc1ccc(NC(=O)c2ccc(C)cc2)cc1`, the 50% growth inhibitory concentration (GI50) came to 55 µM in the experiment on LNCaP [1] and 26.9 µM with PC-3.
In the same order, the values of `Cc1ccc(NS(=O)(=O)c2ccc(F)cc2)c(C(=O)O)c1` are 10.7 µM and over 100 µM.
As for `O=S(=O)(Nc1ccccc1)c1ccccc1` [PHENYL(PHENYLSULFONYL)AMINE], in the experiment on PC-3, the GI50 is over 100 µM.
Turning to `Cc1ccc(NS(=O)(=O)c2ccc(C)cc2)cc1`, the GI50 was found to be 0.00145 µM in the experiment on LNCaP [1] and 30.2 µM in the experiment with PC-3. The compound further yielded an EC50 in the experiment with LNCaP [2] of 150 µM. For the same compound, the Activity entry in experiment [3] was “Dose-dependent effect”; in experiment [4] it was “Dose-dependent effect”; in experiment [6], 65%; in experiment [7] it was 80%; in experiment [5] it was 80%.
Turning to `Cc1ccc(CNc2ccc(C)cc2)cc1`, the 50% growth inhibitory concentration (GI50) in the experiment with LNCaP [1] came to 19.1 µM; in the experiment on PC-3, 29.5 µM.
